From ChEMBL document CHEMBL3259725, “Synthesis of stable aromatic and heteroaromatic sulfonyl-amidoximes and evaluation of their antioxidant and lipid peroxidation activity” (Eur J Med Chem, 2014)
Active and inactive are the calls of the source. The rule behind the calls is not given here.

Legend:
Format in all cases: functional
[1] = tested on: Radical scavenging activity; experiment: Antioxidant activity assessed as reduction of DPPH free radical formation at 100 uM after 60 mins relative to control; set-up: scale not given: the % may be the effect or the level left
How it was run: (§1)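 Compounds at a final 100 concentration were mixed with the stable radical DPPH, using ethanol as the control solution. Absorbance at 517 nm was read after 20 and 60 min at room temperature. Each assay was run at least in triplicate.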

[2] = Antioxidant activity assessed as inhibition of Fe3+/ascorbic acid-induced hydroxyl radical formation by measuring DMSO-induced formaldehyde production at 100 uM after 30 mins relative to control
How it was run: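 Hydroxyl radicals were generated by Fe3+/ascorbic acid in 50 mM phosphate buffer, pH 7.4, containing 0.1 mM EDTA and 33 mM DMSO, with compounds at 0.1 mM. Radical yield was measured as formaldehyde formed from DMSO oxidation, determined by the Nash method.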

[3] = tested on: Radical scavenging activity; experiment: Antioxidant activity assessed as reduction of DPPH free radical formation at 100 uM after 20 mins relative to control; set-up: scale not given: the % may be the effect or the level left; how it was run: as §1
[4] = Antioxidant activity assessed as inhibition of AAPH-induced linoleic acid peroxidation at 100 uM by UV spectrophotometric analysis relative to control
How it was run: (§2)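 Linoleic acid dispersion (16 mM stock) in 0.05 M phosphate buffer, pH 7.4, pre-equilibrated at 37 °C. Oxidation was started with AAPH (40 mM stock solution) as radical initiator, with test compound added in DMSO. Conjugated diene hydroperoxide formation was followed as the rise in absorbance at 234 nm at 37 °C. The control contained the same level of DMSO without antioxidant.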

[5] = Antioxidant activity assessed as inhibition of AAPH-induced linoleic acid peroxidation by UV spectrophotometric analysis; how it was run: as §2

| Compound | Activity [1] | inhibition [2] | Activity [3] | inhibition [4] | IC50 [5] [µM] |
| --- | --- | --- | --- | --- | --- |
| CCCCCCCCCCS(=O)(=O)O/N=C(\N)c1ccc([N+](=O)[O-])cc1 | 12% | 48% | 3% | inactive | – |
| CCCCCCCCCCCCCCCCS(=O)(=O)O/N=C(\N)c1cccnc1 | 16% | 69% | 7% | – | 70 |
| N=C(NOS(=O)(=O)c1ccccc1)c1ccncc1 | 11% | 44% | 2% | 22% | – |
| CCCCCCCCCCS(=O)(=O)O/N=C(\N)c1ccncc1 | 21% | 70% | 14% | 28% | – |
| CCCS(=O)(=O)O/N=C(\N)c1ccc([N+](=O)[O-])cc1 | 19% | 75% | 10% | 22% | – |
| Cc1c(C)c2c(c(C)c1O)CCC(C)(C(=O)O)O2 (stereo unspecified) [TROLOX] | – | 88% | – | – | 55 |
| N/C(=N\OS(=O)(=O)c1ccc([N+](=O)[O-])cc1)c1ccc([N+](=O)[O-])cc1 | 38% | inactive | 34% | – | 66.5 |
| Cc1ccc(S(=O)(=O)O/N=C(\N)c2cccnc2)cc1 | 41% | 95% | 34% | 43% | – |
| NC(=NO)c1ccncc1 | 7% | 87% | 3% | inactive | – |
| CCCS(=O)(=O)O/N=C(\N)c1ccccn1 | 1% | 83% | 6% | inactive | – |
| CCCCCCCCCCS(=O)(=O)O/N=C(\N)c1ccccn1 | 10% | 79% | 11% | 46% | – |
| Cc1ccc(S(=O)(=O)O/N=C(\N)c2ccccn2)cc1 | 4% | 72% | 5% | – | 80 |
| Cc1ccc(S(=O)(=O)O/N=C(\N)c2ccc([N+](=O)[O-])cc2)cc1 | 11% | 78% | 10% | 25% | – |
| CCCCCCCCCCCCCCCCS(=O)(=O)O/N=C(\N)c1ccncc1 | 21% | inactive | 14% | 12% | – |
| CC(Cc1ccc(O)c(O)c1)C(C)Cc1ccc(O)c(O)c1 (stereo unspecified) | 81% | – | 77% | – | – |
| N/C(=N\O)c1ccccn1 | 14% | 81% | 11% | inactive | – |
| CCCCCCCCCCCCCCCCS(=O)(=O)O/N=C(\N)c1ccc([N+](=O)[O-])cc1 | 24% | 100% | 21% | 3% | – |
| CCCCCCCCCCCCCCCCS(=O)(=O)O/N=C(\N)c1ccccn1 | 1% | inactive | 4% | 21% | – |
| N/C(=N\OS(=O)(=O)c1ccc([N+](=O)[O-])cc1)c1ccccn1 | 32% | 98% | 32% | – | 72 |
| N/C(=N\OS(=O)(=O)c1ccccc1)c1ccc([N+](=O)[O-])cc1 | 8.4% | 34% | 4% | 5% | – |
| N/C(=N\OS(=O)(=O)c1ccc([N+](=O)[O-])cc1)c1cccnc1 | 11% | 18% | 8% | – | 85 |
| Cc1ccc(S(=O)(=O)O/N=C(\N)c2ccncc2)cc1 | inactive | 32% | inactive | inactive | – |
| NC(=NOS(=O)(=O)c1ccc([N+](=O)[O-])cc1)c1ccncc1 | 20% | 0% | 13% | 49% | – |
| CCCCCCCCCCS(=O)(=O)O/N=C(\N)c1cccnc1 | 24% | 72% | 20% | 33% | – |
| N/C(=N\O)c1ccc([N+](=O)[O-])cc1 | 4% | 85% | 3% | 41% | – |
| N=C(NOS(=O)(=O)c1ccccc1)c1ccccn1 | inactive | 32% | 4% | 30% | – |
| N/C(=N\O)c1cccnc1 | 15% | 60% | 12% | inactive | – |
| CCCS(=O)(=O)O/N=C(\N)c1ccncc1 | 4% | 66% | inactive | inactive | – |
| CCCS(=O)(=O)O/N=C(\N)c1cccnc1 | 27% | 63% | 23% | 16% | – |
| N=C(NOS(=O)(=O)c1ccccc1)c1cccnc1 | 25% | 28% | 24% | 21% | – |
